“Also recorded” adds a separate entry of the source. Numbered stars: 1 amine (or outer) side, 2 acyl side, 3 side chain; on linkers, the order of the positions; unused ones are H or OH. Suc = O=C(CCC(=O)[*:2])[*:1]

In general, Kd refers to the equilibrium constant for the complex coming apart.

The target of one data set is HIV-1 RRE IIB RNA. Briefly: Dissociation constants by electrophoretic mobility shift assay. In kind it is binding. The note with it: EMSA, average of at least three experiments. A general note: Mobility shift assays separate free from complexed probe on a gel.
Data set [1] has as its system HIV-1 capsid protein p24 production. Type of data set: cell-based. To be noted: p24 ELISA; for suppression of HIV replication / inhibition of p24 / inhibition of the production of p24: initial screen; for suppression of HIV replication / inhibition of p24: 100 μM; for inhibition of p24 expression: 40 μM; for inhibition of the production of p24: 10 μM.
The subject of data set [2] is U87 CXCR4 human glioblastoma cell line stably transfected with CD4 and CXCR4. Briefly: MTT toxicity assay. In kind it is cell-based. To be noted: for toxicity (MTT assay): U87 CXCR4 cells, concentrations up to 100 μM; for cell viability (MTT assay in parallel with second p24 screening): at 40 μM. A digest of the protocol:
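MTT viability read in U87 human glioblastoma cells stably transfected with CD4 and CXCR4, with cells receiving no compound as the control. It was run as a toxicity screen of test peptides and again in parallel with the second p24 ELISA screen of HIV replication.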
For orientation: Tetrazolium assays rely on reduction of a dye to a coloured formazan, in cell work by metabolically active cells.

The target in another data set is wild-type RRE IIB RNA. The note with it: EMSA; cited from earlier work.

On to (KKL)2*KKBBAKBBAY [Peptide A14], for which, on HIV-1 RRE IIB RNA, the Kd worked out at 170 ± 50 nM.
Take (KKK)2*KLKACRY [Peptide A4]: in data set [1], the “suppression of HIV replication / inhibition of p24” value is reported as “greatly suppressed HIV replication; also recorded: complete or virtually complete inhibition of p24”. Moreover, the “toxicity (MTT assay)” value in data set [2] was “slight toxicity”. Besides, the Kd at HIV-1 RRE IIB RNA turned out to be 20 ± 4 nM.
Take (KKK)2*LKBBALY [Peptide A2]: at HIV-1 RRE IIB RNA, the Kd came to 130 ± 30 nM.
In the case of (KKKBBA)2*KLKBBAY [Peptide A9], the Kd at HIV-1 RRE IIB RNA was found to be 120 ± 40 nM.
Turning to (KKK)2*LKBBAKBBAY [Peptide A1], in data set [1], the “suppression of HIV replication / inhibition of p24” value is given as “greatly suppressed HIV replication; also recorded: complete or virtually complete inhibition of p24”. Besides, on HIV-1 RRE IIB RNA, the Kd turned out to be 280 ± 80 nM.
For the substance (KLK)2*LKKBBAY [Peptide A10], the equilibrium dissociation constant (Kd) on HIV-1 RRE IIB RNA came to 300 ± 40 nM.
As to (KACRKK)2*KLKBBAY [Peptide A6], in data set [1], the “inhibition of p24 expression” value was “approximately 90%” and the “suppression of HIV replication / inhibition of p24” value was “greatly suppressed HIV replication; also recorded: complete or virtually complete inhibition of p24”. Besides, in data set [2], the “toxicity (MTT assay)” value is reported as “slight toxicity; also recorded: nearly non-toxic” and the “cell viability (MTT assay in parallel with second p24 screening)” value is “confirmed cell viability”. At HIV-1 RRE IIB RNA, the Kd came to 60 ± 10 nM.
In the case of (KKK)2*KACRLKY [Peptide A3], the “suppression of HIV replication / inhibition of p24” value in data set [1] was “greatly suppressed HIV replication”. Besides, at HIV-1 RRE IIB RNA, the dissociation constant (Kd) came out at 140 ± 50 nM.
Take (KKL)2*LKKBBAY [Peptide A12]: the Kd on HIV-1 RRE IIB RNA came out at 330 ± 100 nM.
Regarding (KLK)2*KKKBBAY [Peptide A11], in data set [1], the “inhibition of the production of p24” value stood at 40%. At HIV-1 RRE IIB RNA, the Kd was 1430 ± 870 nM.
Take (KKACRK)2*KLKBBAY [Peptide A7]: in data set [1], the “inhibition of p24 expression” value is on record as “approximately 90%”, the “inhibition of the production of p24” value was found to be 60% and the “suppression of HIV replication / inhibition of p24” value is recorded as “greatly suppressed HIV replication; also recorded: complete or virtually complete inhibition of p24”. Besides, in data set [2], the “toxicity (MTT assay)” value was “cytotoxicity in a dose-dependent manner; also recorded: moderate toxicity” and the “cell viability (MTT assay in parallel with second p24 screening)” value is reported as “confirmed cell viability”. Besides, at HIV-1 RRE IIB RNA, the Kd was 70 ± 30 nM.
As for Suc-TRQARRNRRRRWRERQRAAAAR-NH2 [Rev17], on wild-type RRE IIB RNA, the equilibrium dissociation constant (Kd) is 100 nM.
For the substance (LLK)2*KKBBAKY [Peptide A13], at HIV-1 RRE IIB RNA, the Kd worked out at 210 ± 30 nM.
With (KKBBAK)2*LLKY [Peptide A8], the dissociation constant Kd at HIV-1 RRE IIB RNA stood at 660 ± 90 nM.

(Values after publication PMC4957400 (MedChemComm, 2016).)
